Molecules are shown by their SMILES. The source made the active and inactive calls.

Target in one experiment: not listed separately
Briefly: Displacement of [3H]BTA1 from amyloid beta (1 to 40) peptide by […].
Conditions: not given
Background: Displacement assays read how much labelled ligand stays bound in the presence of the test substance.
Take `CN(C)c1ccc(-c2nc3ccc(NC(=O)c4ccc5c(c4)OCO5)cc3o2)cc1`: the Ki (in general, the dissociation constant of the complex between target and ligand, obtained from inhibition or displacement) was 19.7 nM. For `CN(C)c1ccc(-c2nc3cc(NC(=O)c4ccc5c(c4)OCO5)ccc3o2)cc1`, the inhibitory constant (Ki) is 17.2 nM.

Compound `Cc1cccc(C(=O)Nc2ccc3oc(-c4ccc(N(C)C)cc4)nc3c2)c1` displayed a Ki of 13.4 nM.

In the case of `Cc1ccccc1C(=O)Nc1ccc2oc(-c3ccc(N(C)C)cc3)nc2c1`, the inhibitory constant (Ki) was found to be 18.9 nM. Still for that read-out and setting: then `COc1cc(C(=O)Nc2ccc3oc(-c4ccc(N(C)C)cc4)nc3c2)cc(OC)c1OC`, with 109 nM; and `CN(C)c1ccc(-c2nc3cc(NC(=O)c4ccc(I)cc4)ccc3o2)cc1`, with 9.3 nM; and `Cc1ccc(C(=O)Nc2ccc3nc(-c4ccc(N(C)C)cc4)oc3c2)cc1`, with 86 nM. On the same count and under the same terms, as for `Cc1ccc(C(=O)Nc2ccc3oc(-c4ccc(N(C)C)cc4)nc3c2)cc1`, the figure is 13.2 nM. On to `Cc1cccc(C(=O)Nc2ccc3nc(-c4ccc(N(C)C)cc4)oc3c2)c1`, for which the Ki was found to be 31.5 nM. This Ki is about 2.4-fold higher than that of the compound before. Still for that read-out and setting: then `CN(C)c1ccc(-c2nc3cc(NC(=O)c4ccccc4)ccc3o2)cc1`, with 12 nM. The same measure, in the same setting: then `CN(C)c1ccc(-c2nc3ccc(NC(=O)c4ccc(I)cc4)cc3o2)cc1`, with 60.1 nM; and `COc1cc(C(=O)Nc2ccc3nc(-c4ccc(N(C)C)cc4)oc3c2)cc(OC)c1OC`, with 628 nM. As for `Cc1ccccc1C(=O)Nc1ccc2nc(-c3ccc(N(C)C)cc3)oc2c1`, the affinity, expressed as Ki, was 112 nM. Against the preceding compound, the Ki is about 5.6-fold lower. On the same count and under the same terms, then `CN(C)c1ccc(-c2nc3ccc(NC(=O)c4ccccc4)cc3o2)cc1`, with 26 nM.

A further experiment relates to Papio anubis. Put plainly: In vivo binding affinity to amyloid beta (1 to 40) peptide in ovariectomized baboon by SPECT imaging. In kind it is functional, organism-based. The settings on record: tested as the 123I-labelled form. Summed up: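 Nonhuman primate fasted 18-24 h, immobilized with ketamine (10 mg/kg i.m.) plus glycopyrrolate (10 μg/kg i.m.) 2 h before study, intubated, kept on 2.5% isoflurane, vitals checked every 15 min. 123I tracer (3.2 mCi in 8 mL, ethanol/saline) injected. Continuous brain-dedicated SPECT at 159 keV for 1 h. Reconstruction used ramp plus Butterworth filter (cutoff 0.65 cm-1).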
In the case of `CN(C)c1ccc(-c2nc3cc(NC(=O)c4ccc(I)cc4)ccc3o2)cc1`, the outcome was inactive.

(Values after ChEMBL document CHEMBL1154546, “Synthesis of 5- and 6-substituted 2-(4-dimethylaminophenyl)-1,3-benzoxazoles and their in vitro and in vivo evaluation as imaging agents for amyloid plaque” (Bioorg Med Chem Lett, 2009).)
